Data on 96 compounds can be found in ChEMBL document CHEMBL4513216, “Probing the Open Global Health Chemical Diversity Library for Multistage-Active Starting Points for Next-Generation Antimalarials” (ACS Infect Dis, 2020).

The structures appear in SMILES notation.

The nature of the data set: Toxicity liver stage against HepG2, at 10uM. The class given is cell-based. More on the design: test concentration 10 uM, cell line HepG2-A16-CD81EGFP. The following applies: human, HepG2-A16-CD81EGFP cells; read-out: INHIBITION
In short, it runs like this: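 Uninfected HepG2-A16-CD81EGFP cells, 3 × 10^3 per well, 1536-well, plated on prespotted compound at 10 μM final, parasite-free screening media added to match infected plates; puromycin 10 μM positive, DMSO 0.5% negative; run in parallel with 48 h PbLuc assay at 37 °C, 5% CO2; viability by CellTiter-Glo luminescence, normalized to controls.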
Turning to `CC(C)Oc1cccc(C(=O)C2CCCN(C(=O)c3ccoc3)C2)c1` (stereo unspecified), the cytotoxicity at 10 µM amounted to 1.43%.

As for `C=C(C)CSc1nnc(CCNC(=O)OC(C)(C)C)o1`, the cytotoxicity at 10 µM turned out to be 8.94%.

Consider `CCCC(=O)N(CCN1CCOCC1)c1nc2c(OC)ccc(C)c2s1`, for which the cytotoxicity at 10 µM was -5.02%.

Take `Cn1c(=O)c2cc(C(=O)NCCc3ccccc3)ccc2n(C)c1=O`: the cytotoxicity at 10 µM is -13.8%.

Turning to `CCN(CC)C(=O)CC[C@@H]1CNC(=O)[C@@H]2C[C@H](NC(=O)C3CC3)CN12`, the cytotoxicity at 10 µM came out at 5.76%.

Turning to `COCCn1ccc2cc(C(=O)N3CCN(S(C)(=O)=O)CC3)ccc21`, the cytotoxicity at 10 µM was -6.63%.

On to `Cc1ccc(S(=O)(=O)NCC2(O)CCOc3ccccc32)s1` (stereo unspecified), for which the cytotoxicity at 10 µM was 5.33%.

On to `N#Cc1ccc(OC2CCN(C(=O)c3ccc(Br)o3)CC2)nc1`, for which the cytotoxicity at 10 µM was 11.2%.

Regarding `COCCc1noc(C2CCN(C(=O)Nc3cccs3)CC2)n1`, the cytotoxicity at 10 µM is -10.6%.

As to `CN(C)c1ccc2c(c1)CN(C(=O)c1ccco1)C2c1cnco1` (stereo unspecified), the cytotoxicity at 10 µM amounted to 31.9%.

Regarding `Cc1noc(C2CCC3(CCN(C(=O)c4ccn(C)n4)CC3)O2)n1` (stereo unspecified), the cytotoxicity at 10 µM was 7.57%.

For the compound `Cn1cc(CN2CCC(F)(F)C3(CCN(c4cccc(F)c4)C3)C2)cn1` (stereo unspecified), the cytotoxicity at 10 µM was 45.9%.

Turning to `O=C(NCc1ccco1)[C@@H]1C[C@H]2OCC[C@H]2N(c2ncc(F)cn2)C1`, the cytotoxicity at 10 µM was -0.113%.

`CC(C)C(NC(=O)Cn1nc2c(cc1=O)CCCC2)C(=O)O` (stereo unspecified): the cytotoxicity at 10 µM came out at 7.63%.

As to `Cc1cccc(Cn2cc(Br)c(NS(C)(=O)=O)n2)c1`, the cytotoxicity at 10 µM is -0.08%.

On to `COCC(=O)NCCn1nc(-c2cc(C)oc2C)ccc1=O`, for which the cytotoxicity at 10 µM was -1.74%.

Take `O=C(NC[C@]1(O)CCN(Cc2ccsc2)C[C@H]1O)c1c[nH]cn1`: the cytotoxicity at 10 µM turned out to be 0.514%.

As for `O=C1N[C@H]2OCCC[C@H]2[C@H](c2ccccc2C(=O)O)N1`, the cytotoxicity at 10 µM came out at 2.62%.

In the case of `Cn1ccnc1CNC(=O)CCc1cccc(F)c1`, the cytotoxicity at 10 µM was determined as 0.293%.

Take `COCCC(=O)N1CCC2(CC1)CN(S(C)(=O)=O)Cc1ccccc1O2`: the cytotoxicity at 10 µM was 3.73%.

As for `c1cnc(Nc2cncc(C3CCCN(c4ncccn4)C3)n2)nc1` (stereo unspecified), the cytotoxicity at 10 µM is -2.44%.

For `COc1ccccc1CC(C)N(C)CCS(C)(=O)=O` (stereo unspecified), the cytotoxicity at 10 µM turned out to be 7.57%.

Take `CC(NCCCn1ccnc1)c1ccc(N2CCCS2(=O)=O)cc1` (stereo unspecified): the cytotoxicity at 10 µM was -7.49%.

`Cc1cnn(CCNCC(=O)N2CCN(c3ccccn3)CC2)c1`: the cytotoxicity at 10 µM is 1.22%.

Turning to `CNC(=O)CCN(C)CC1(c2ccc(Br)cc2)CC1`, the cytotoxicity at 10 µM was -12.5%.

For the compound `NC(=O)CSCCC(=O)NCC1CC1`, the cytotoxicity at 10 µM was found to be 6.2%.

Take `Cc1cnn(Cc2ccc(NC(=O)N3CCCCC3CO)cc2)c1` (stereo unspecified): the cytotoxicity at 10 µM turned out to be 56.1%.

Consider `CNS(=O)(=O)c1ccc(CNC(=O)Nc2ccccn2)s1`, for which the cytotoxicity at 10 µM is -9.11%.

For the compound `Cc1c(CS(C)(=O)=O)cccc1NCC1CCCCC1`, the cytotoxicity at 10 µM was -8.98%.

Turning to `CCNC(=O)CCC(=O)NC(C)Cc1ccccc1Br` (stereo unspecified), the cytotoxicity at 10 µM was -4.99%.

As to `Cc1cc(C)c(CNC(=O)N2CCC(N3CCCCC3)CC2)c(=O)[nH]1`, the cytotoxicity at 10 µM was found to be 7.53%.

With `Cc1cc(C(=O)N2CC(=O)Nc3cnccc32)c(Cl)cc1F`, the cytotoxicity at 10 µM worked out at 3.07%.

Regarding `CC(Nc1ccc(N2C(=O)CCCC2=O)cc1)c1ccc(C#N)cc1` (stereo unspecified), the cytotoxicity at 10 µM was determined as 8.71%.

Turning to `CCOCC(=O)Nc1ncc(I)cc1C`, the cytotoxicity at 10 µM was -4.76%.

In the case of `Cc1ccc(NC2CCN(C(=O)CCCc3ccccn3)CC2)cc1`, the cytotoxicity at 10 µM turned out to be 13.3%.

As for `Cc1ccc(C)c(S(=O)(=O)NCCC(=O)NCc2ccoc2)c1`, the cytotoxicity at 10 µM is -11.5%.

As for `Cc1nc(C2(NCC(=O)NC(=O)NCC(F)(F)F)CCCCC2)no1`, the cytotoxicity at 10 µM was found to be 18.4%.

As to `Cc1nc(NC(=O)c2nn(-c3ccc(F)cc3C)cc2O)n[nH]1`, the cytotoxicity at 10 µM is -7.3%.

With `N#Cc1nccnc1NCCC1CCN(CC(F)(F)F)CC1`, the cytotoxicity at 10 µM is 1.6%.

For the compound `CC(C)OCCS(=O)(=O)c1ccccc1C#N`, the cytotoxicity at 10 µM is 8.24%.

Take `O=C(c1ccc2[nH]cnc2c1)N1CCCC1Cn1cccn1` (stereo unspecified): the cytotoxicity at 10 µM is -10%.

Consider `Cc1nc(-c2ccccc2)ccc1C(=O)N1CCn2c(C)nnc2C1`, for which the cytotoxicity at 10 µM was found to be 4.01%.

Take `Cc1ccc(C(F)(F)F)cc1NCC(=O)Nc1c(C)nn(C)c1C`: the cytotoxicity at 10 µM was -1.86%.

In the case of `CC(C)c1cnc(CN2C(=O)CC3(CCSC3)C2=O)o1` (stereo unspecified), the cytotoxicity at 10 µM was determined as 17.2%.

As for `CC(C)(C)c1cnc(CN2C(=O)CC3(CCSC3)C2=O)o1` (stereo unspecified), the cytotoxicity at 10 µM stood at 7.28%.

Regarding `Cn1cc(CC(CNC(=O)Nc2cccc(Cl)c2)C(N)=O)cn1` (stereo unspecified), the cytotoxicity at 10 µM was -15.5%.

`Cc1cccc2c1OCCCC2NCc1nccn1Cc1ccccc1` (stereo unspecified): the cytotoxicity at 10 µM amounted to 1.38%.

Take `CN(C)c1ccc(CNCc2ccc(N3CCOCC3)cc2)cn1`: the cytotoxicity at 10 µM was 7.17%.

With `O=C(Nc1ccc(-n2cccn2)c(F)c1)C1CCN(C(=O)C2CC2)CC1`, the cytotoxicity at 10 µM turned out to be 1.48%.

With `Cn1nnnc1SCCC(=O)NCC1Cc2ccccc2O1` (stereo unspecified), the cytotoxicity at 10 µM was 9.35%.

`Cc1ccc(CCCC(=O)N2CCC(CS(N)(=O)=O)CC2)s1`: the cytotoxicity at 10 µM was 15.6%.

Consider `COc1cccc(COCC(=O)NC(C)c2nnc3n2CCC3)c1` (stereo unspecified), for which the cytotoxicity at 10 µM is -3.36%.

Take `Cn1ncnc1NCc1ccc(Cl)cc1`: the cytotoxicity at 10 µM is -4.43%.

Take `Cc1nncn1CCNC(=O)C(C)(C)c1cccc(C(F)(F)F)c1`: the cytotoxicity at 10 µM worked out at 8.63%.

Regarding `CC(CC(=O)Nc1ccc(C(=O)N(C)C)c(Cl)c1)n1cccc1` (stereo unspecified), the cytotoxicity at 10 µM turned out to be 7.07%.

Take `Cc1ccc(C2COCCN2C(=O)c2ccc(N(C)C)cc2)o1` (stereo unspecified): the cytotoxicity at 10 µM is 4%.

In the case of `CCc1cc(NCC(O)CN2CCCCC2)n2ncnc2n1` (stereo unspecified), the cytotoxicity at 10 µM is -7.45%.

Turning to `Cc1nc(C)n(CC2CCCN(Cc3nnc(-c4ccco4)o3)C2)n1` (stereo unspecified), the cytotoxicity at 10 µM was -8.33%.

With `O=C(NCc1cc[nH]n1)NC1CCCN(c2ncccn2)C1` (stereo unspecified), the cytotoxicity at 10 µM is -2.26%.

`CCCNC(=O)c1nc2c(o1)CN(C(C)=O)C2`: the cytotoxicity at 10 µM is -70.6%.

With `COc1ccc(N2CCN(Cc3nc(CSC)no3)C(C)C2=O)cc1` (stereo unspecified), the cytotoxicity at 10 µM came to 3.28%.

With `Cc1nc(N(C)C)ncc1C(=O)NCCc1csc(-c2ccncc2)n1`, the cytotoxicity at 10 µM is 1.39%.

Regarding `CNC(=O)CCN1CCC(c2nnc(Cn3cccn3)n2C2CC2)CC1`, the cytotoxicity at 10 µM came to 1.53%.

As to `CCC(=O)Nc1cccc(OCC(=O)N(C)Cc2cc(COC)[nH]n2)c1`, the cytotoxicity at 10 µM amounted to 1.79%.

On to `COCC(C)N1CCc2onc(-c3ccc(C(F)(F)F)cc3)c2C1` (stereo unspecified), for which the cytotoxicity at 10 µM is -6.45%.

In the case of `COCc1ccc(C(=O)N2CCN(CC=C(C)C)[C@@H]3CS(=O)(=O)C[C@@H]32)o1`, the cytotoxicity at 10 µM turned out to be 17.2%.

For the compound `O=C(NC1CCCN(CCc2ccccc2)C1)c1cnccn1` (stereo unspecified), the cytotoxicity at 10 µM is 7.95%.

Regarding `COc1cccc2c1OCC(C(=O)N1CCSCC1)C2` (stereo unspecified), the cytotoxicity at 10 µM came to 1.88%.

`O=C(c1cc2c(s1)CCCCC2)N1CCC(c2ncc[nH]2)CC1`: the cytotoxicity at 10 µM worked out at 15.7%.

Regarding `CCOC(=O)N[C@H]1C[C@@H](C(=O)NCc2cccc(Cl)c2)N(C)C1`, the cytotoxicity at 10 µM was -3.89%.

For the compound `C[C@@H]1CN(C(=O)c2ccc(=O)[nH]c2)CC[C@@]1(O)C1CCOCC1`, the cytotoxicity at 10 µM was -1.59%.

Consider `CC[C@H]1CN(C(=O)c2cccc(-n3cnnc3)n2)CC[C@@]1(C)O`, for which the cytotoxicity at 10 µM is 3.66%.

For the compound `Cc1cc2cccc(NC(=O)N3CCC(N(C)C)C3)c2o1` (stereo unspecified), the cytotoxicity at 10 µM worked out at 1.97%.

As for `CCN(Cc1nccn1C)C(=O)c1ccc(NCCc2c[nH]cn2)nc1`, the cytotoxicity at 10 µM is -2.5%.

Turning to `O=c1cc(C2CCNCC2)nc(CCc2ccccn2)[nH]1`, the cytotoxicity at 10 µM is -0.226%.

Turning to `CSc1ccccc1C(C(=O)O)N(C)CC1CCOCC1` (stereo unspecified), the cytotoxicity at 10 µM came out at 4.93%.

In the case of `c1ccc(C2CCCN2C2CCSCC2)nc1` (stereo unspecified), the cytotoxicity at 10 µM worked out at 9.03%.

Regarding `COc1cccc(OCCNS(C)(=O)=O)c1`, the cytotoxicity at 10 µM is 13%.

As for `O=C(CCC(F)(F)F)N1CCCC(c2ncc[nH]2)C1` (stereo unspecified), the cytotoxicity at 10 µM was 2.14%.

As to `O=C(Nc1cccc(CNCc2ccccn2)c1)C1CCCC1`, the cytotoxicity at 10 µM is -7.63%.

`Cc1n[nH]c(C)c1C1COCCN1C(=O)c1ccc(Cl)o1` (stereo unspecified): the cytotoxicity at 10 µM is -1.01%.

Consider `c1ncn(CC2CCCN(Cc3nnc(C4CC4)o3)C2)n1` (stereo unspecified), for which the cytotoxicity at 10 µM is -14.5%.

Consider `CCC1c2ccsc2CCN1C(=O)NCc1ccc(C)nc1` (stereo unspecified), for which the cytotoxicity at 10 µM was -3.75%.

As for `O=C(NCCNc1ncccn1)C1CCN(c2ncccn2)CC1`, the cytotoxicity at 10 µM is -7.67%.

As for `Cc1cnn(C2CCCN(C(=O)Cc3ccc(-n4cccn4)cc3)C2)c1` (stereo unspecified), the cytotoxicity at 10 µM came to 2.55%.

With `COc1ccc(OC)c(NC(=O)NCC(O)c2ccc(F)c(F)c2)c1` (stereo unspecified), the cytotoxicity at 10 µM was 0.746%.

`Cc1ccc(NC2CCN(C(=O)Cc3ccc(C#N)cc3)CC2)nn1`: the cytotoxicity at 10 µM is -6.83%.

With `CC(C)n1c(=O)c2ccccc2n(CCN(C)C)c1=O`, the cytotoxicity at 10 µM amounted to 0.616%.

As to `Cc1nnc(N2CC[C@H]3C[C@@H](C(=O)N4CCCC4)O[C@H]3C2)s1`, the cytotoxicity at 10 µM was -70.6%.

On to `CN(C)C(=O)CO[C@H]1CN(Cc2ccsc2)[C@@H]2COC[C@H]12`, for which the cytotoxicity at 10 µM came out at 8.44%.

As to `COCc1ncn2c1CN(S(=O)(=O)Cc1ccc(C)cc1)CC2`, the cytotoxicity at 10 µM was determined as 0.854%.

For the compound `COCCN1CCO[C@@H]2CN(Cc3ccc(C)o3)C[C@@H]2C1`, the cytotoxicity at 10 µM was -7.24%.

As for `O=C(c1cccnc1)N1C[C@@H](c2ccccc2)[C@@]2(CCNC2=O)C1`, the cytotoxicity at 10 µM was -6.23%.

Take `Cc1cc(CN2CCO[C@H]3[C@H](OCc4csc(C)n4)CC[C@@H]32)no1`: the cytotoxicity at 10 µM is 5.86%.

On to `Cn1cnc2c1C(COCC1CCOCC1)CN(C1CCOCC1)C2` (stereo unspecified), for which the cytotoxicity at 10 µM is -4.22%.

`CCC=C(C)C(=O)NCc1ccc(OC)nc1`: the cytotoxicity at 10 µM was -4.13%.
